Measurements: ChEMBL document CHEMBL1155174, “Cross-resistance to medical and agricultural azole drugs in yeasts from the oropharynx of human immunodeficiency virus patients and from environmental Bavarian vine grapes” (2007)
≈ marks a conversion by molar mass, not a printed value.

Assays:
Assay type in all cases: functional
Cryptococcus neoformans = assay: Antifungal activity against Cryptococcus neoformans ATCC 90112 by NCCLS M27-A2 method
Diutina rugosa = assay: Antifungal activity against Candida rugosa isolates from feeding stuff by NCCLS M27-A2 method
Summary of the method: (§1)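 Broth dilution per NCCLS M27-A2, with azoles serially diluted in high-resolution antifungal assay medium over 0.125–128, 0.03–64 or 0.06–128 μg/ml depending on the drug. MIC endpoints were read spectrophotometrically at 540 nm. Values are reported per species or source group as median and range.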

Rhodotorula = assay: Antifungal activity against Rhodotorula sp. isolates from grapes by NCCLS M27-A2 method; summary of the method: as §1
Saccharomycopsis = assay: Antifungal activity against Saccharomycopsis guttulata isolates from feeding stuff by NCCLS M27-A2 method; summary of the method: as §1
Pichia norvegensis = assay: Antifungal activity against Candida norvegensis isolates from grapes by NCCLS M27-A2 method; summary of the method: as §1
Candida parapsilosis = assay: Antifungal activity against Candida parapsilosis ATCC 22013 by NCCLS M27-A2 method; details: Lodderomyces parapsilosis
Candida albicans [1] = assay: Antifungal activity against Candida albicans isolates from animals by NCCLS M27-A2 method; summary of the method: as §1
Pichia fermentans = assay: Antifungal activity against Candida lambica isolates from grapes by NCCLS M27-A2 method; summary of the method: as §1
Pichia kudriavzevii [2] = assay: Antifungal activity against Candida krusei ATCC 6258 by NCCLS M27-A2 method; summary of the method: as §1
Wickerhamomyces anomalus = assay: Antifungal activity against Pichia anomala isolates from grapes by NCCLS M27-A2 method; details: Hansenula anomala; summary of the method: as §1
Starmerella stellata = assay: Antifungal activity against sCandida stellata isolates from grapes by NCCLS M27-A2 method; summary of the method: as §1
Candida albicans [3] = assay: Antifungal activity against Candida albicans isolates from HIV infected patient during fluconazole therapy by NCCLS M27-A2 method; summary of the method: as §1
Nakaseomyces glabratus [4] = assay: Antifungal activity against Candida glabrata isolates from feeding stuffs by NCCLS M27-A2 method; summary of the method: as §1
Hanseniaspora uvarum = assay: Antifungal activity against sKloeckera apiculata isolates from grapes by NCCLS M27-A2 method; summary of the method: as §1
Pichia kudriavzevii [5] = assay: Antifungal activity against Candida krusei isolates from grapes and feeding stuffs by NCCLS M27-A2 method; summary of the method: as §1
Saccharomyces cerevisiae = assay: Antifungal activity against sSaccharomyces cerevisiae isolates from grapes by NCCLS M27-A2 method; summary of the method: as §1
Candida albicans [6] = assay: Antifungal activity against Candida albicans isolates by NCCLS M27-A2 method; summary of the method: as §1
Candida albicans [7] = assay: Antifungal activity against Candida albicans isolates from HIV infected patient before fluconazole therapy by NCCLS M27-A2 method; summary of the method: as §1
Nakaseomyces glabratus [8] = assay: Antifungal activity against Candida glabrata ATCC 90030 by NCCLS M27-A2 method; summary of the method: as §1

| Structure (SMILES) | MIC50 (Cryptococcus neoformans) [µg/mL] | MIC50 (Diutina rugosa) [µg/mL] | MIC50 (Rhodotorula) [µg/mL] | MIC50 (Saccharomycopsis) [µg/mL] | MIC50 (Pichia norvegensis) [µg/mL] | MIC50 (Candida parapsilosis) [µg/mL] | MIC50 (Candida albicans [1]) [µg/mL] | MIC50 (Pichia fermentans) [µg/mL] | MIC50 (Pichia kudriavzevii [2]) [µg/mL] | MIC50 (Wickerhamomyces anomalus) [µg/mL] | MIC50 (Starmerella stellata) [µg/mL] | MIC50 (Candida albicans [3]) [µg/mL] | MIC50 (Nakaseomyces glabratus [4]) [µg/mL] | MIC50 (Hanseniaspora uvarum) [µg/mL] | MIC50 (Pichia kudriavzevii [5]) [µg/mL] | MIC50 (Saccharomyces cerevisiae) [µg/mL] | MIC50 (Candida albicans [6]) [µg/mL] | MIC50 (Candida albicans [7]) [µg/mL] | MIC50 (Nakaseomyces glabratus [8]) [µg/mL] |
| --- | --- | --- | --- | --- | --- | --- | --- | --- | --- | --- | --- | --- | --- | --- | --- | --- | --- | --- | --- |
| OC(Cn1cncn1)(Cn1cncn1)c1ccc(F)cc1F [FLUCONAZOLE] | 8 (≈ 26.1 µM) | 1 (≈ 3.27 µM) | 16 (≈ 52.2 µM) | 1 (≈ 3.27 µM) | 128 (≈ 418 µM) | 2 (≈ 6.53 µM) | 0.25 (≈ 0.816 µM) | 128 (≈ 418 µM) | 64 (≈ 209 µM) | 2 (≈ 6.53 µM) | 64 (≈ 209 µM) | 128 (≈ 418 µM) | 32 (≈ 104 µM) | 0.5 (≈ 1.63 µM) | 64 (≈ 209 µM) | 8 (≈ 26.1 µM) | 0.12 (≈ 0.392 µM) | 2.25 (≈ 7.35 µM) |  |
| O=c1c2cc(F)ccc2nc(-n2cncn2)n1-c1ccc(Cl)cc1Cl [FLUQUINCONAZOLE] | 0.12 (≈ 0.319 µM) | 0.12 (≈ 0.319 µM) | 0.5 (≈ 1.33 µM) | 64 (≈ 170 µM) | 64 (≈ 170 µM) | 2 (≈ 5.32 µM) | 0.5 (≈ 1.33 µM) | 64 (≈ 170 µM) | 128 (≈ 340 µM) | 4 (≈ 10.6 µM) | 64 (≈ 170 µM) | 64 (≈ 170 µM) | 1 (≈ 2.66 µM) | 0.12 (≈ 0.319 µM) | 128 (≈ 340 µM) | 0.25 (≈ 0.665 µM) | 0.5 (≈ 1.33 µM) | 0.375 (≈ 0.997 µM) | 32 (≈ 85.1 µM) |
| CCC(C)n1ncn(-c2ccc(N3CCN(c4ccc(OCC5COC(Cn6cncn6)(c6ccc(Cl)cc6Cl)O5)cc4)CC3)cc2)c1=O (stereo unspecified) [ITRACONAZOLE] | 0.5 (≈ 0.709 µM) | 0.06 (≈ 0.085 µM) | 0.06 (≈ 0.085 µM) | 0.5 (≈ 0.709 µM) | 1 (≈ 1.42 µM) | 0.25 (≈ 0.354 µM) | 0.12 (≈ 0.17 µM) | 2 (≈ 2.83 µM) | 0.5 (≈ 0.709 µM) | 0.5 (≈ 0.709 µM) | 2 (≈ 2.83 µM) | 0.75 (≈ 1.06 µM) | 1 (≈ 1.42 µM) | 0.25 (≈ 0.354 µM) | 1 (≈ 1.42 µM) | 2 (≈ 2.83 µM) | 0.06 (≈ 0.085 µM) | 0.06 (≈ 0.085 µM) | 4 (≈ 5.67 µM) |
| CC(=O)N1CCN(c2ccc(OCC3COC(Cn4ccnc4)(c4ccc(Cl)cc4Cl)O3)cc2)CC1 (stereo unspecified) [KETOCONAZOLE] | 2 (≈ 3.76 µM) | 0.25 (≈ 0.47 µM) | 0.5 (≈ 0.941 µM) | 2 (≈ 3.76 µM) | 2 (≈ 3.76 µM) | 0.12 (≈ 0.226 µM) | 0.5 (≈ 0.941 µM) | 4 (≈ 7.53 µM) | 2 (≈ 3.76 µM) | 1 (≈ 1.88 µM) | 8 (≈ 15.1 µM) | 2 (≈ 3.76 µM) | 4 (≈ 7.53 µM) | 0.25 (≈ 0.47 µM) | 8 (≈ 15.1 µM) | 2 (≈ 3.76 µM) | 0.03 (≈ 0.0565 µM) | 0.25 (≈ 0.47 µM) | 8 (≈ 15.1 µM) |
| CCCC(Cn1cncn1)c1ccc(Cl)cc1Cl (stereo unspecified) [PENCONAZOLE] | 4 (≈ 14.1 µM) | 1 (≈ 3.52 µM) | 16 (≈ 56.3 µM) | 8 (≈ 28.2 µM) | 64 (≈ 225 µM) | 8 (≈ 28.2 µM) | 2 (≈ 7.04 µM) | 64 (≈ 225 µM) | 64 (≈ 225 µM) | 8 (≈ 28.2 µM) | 96 (≈ 338 µM) | 12 (≈ 42.2 µM) | 4 (≈ 14.1 µM) | 0.5 (≈ 1.76 µM) | 128 (≈ 450 µM) | 2 (≈ 7.04 µM) | 2 (≈ 7.04 µM) | 0.25 (≈ 0.88 µM) | 4 (≈ 14.1 µM) |
| CC(C)(C)C(O)(CCc1ccc(Cl)cc1)Cn1cncn1 (stereo unspecified) [TEBUCONAZOLE] | 4 (≈ 13 µM) | 0.06 (≈ 0.195 µM) | 1 (≈ 3.25 µM) | 4 (≈ 13 µM) | 4 (≈ 13 µM) | 1 (≈ 3.25 µM) | 0.185 (≈ 0.601 µM) | 16 (≈ 52 µM) | 32 (≈ 104 µM) | 4 (≈ 13 µM) | 64 (≈ 208 µM) | 24 (≈ 78 µM) | 2 (≈ 6.5 µM) | 0.06 (≈ 0.195 µM) | 64 (≈ 208 µM) | 1 (≈ 3.25 µM) | 0.06 (≈ 0.195 µM) | 0.75 (≈ 2.44 µM) | 8 (≈ 26 µM) |
| CC(C)(C)C(O)C(Oc1ccc(Cl)cc1)n1cncn1 (stereo unspecified) [TRIADIMENOL] | 4 (≈ 13.5 µM) | 1 (≈ 3.38 µM) | 64 (≈ 216 µM) | 16 (≈ 54.1 µM) | 64 (≈ 216 µM) | 16 (≈ 54.1 µM) | 1.5 (≈ 5.07 µM) | 128 (≈ 433 µM) | 32 (≈ 108 µM) | 16 (≈ 54.1 µM) | 128 (≈ 433 µM) | 64 (≈ 216 µM) | 8 (≈ 27 µM) | 0.25 (≈ 0.845 µM) | 64 (≈ 216 µM) | 8 (≈ 27 µM) | 2 (≈ 6.76 µM) | 2 (≈ 6.76 µM) | 8 (≈ 27 µM) |
| C[C@@H](c1ncncc1F)[C@](O)(Cn1cncn1)c1ccc(F)cc1F [VORICONAZOLE] | 0.25 (≈ 0.716 µM) | 0.03 (≈ 0.0859 µM) | 0.06 (≈ 0.172 µM) | 0.12 (≈ 0.344 µM) | 2 (≈ 5.73 µM) | 0.06 (≈ 0.172 µM) | 0.03 (≈ 0.0859 µM) | 2 (≈ 5.73 µM) | 1 (≈ 2.86 µM) | 0.25 (≈ 0.716 µM) | 1 (≈ 2.86 µM) | 1.5 (≈ 4.29 µM) | 0.25 (≈ 0.716 µM) | 0.03 (≈ 0.0859 µM) | 1 (≈ 2.86 µM) | 0.5 (≈ 1.43 µM) | 0.03 (≈ 0.0859 µM) | 0.03 (≈ 0.0859 µM) | 2 (≈ 5.73 µM) |
